Laboratory results: ChEMBL document CHEMBL1152867, “Targeting QseC signaling and virulence for antibiotic development” (Science, 2008)
Activity calls are given as the source filed them. The rule behind the calls is not given here.

Tests used:
[1] = Cmax in CD1 mouse at 20 mg/kg, iv administered as bolus dose; assay type: ADME, organism-based; parameters: dose 20 mg/kg, route intravenous; conditions: in vivo
Summary of the method: (§1)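 Groups of three were bled terminally by cardiac puncture at set times. Plasma was acetonitrile-precipitated with internal standard and quantified by electrospray LC/MS/MS against a plasma standard curve (10-1000 ng/ml). Noncompartmental analysis was used.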

[2] = AUC in CD1 mouse at 5 mg/kg, iv administered as bolus dose; assay type: ADME, organism-based; parameters: dose 5 mg/kg, route intravenous; conditions: plasma; summary of the method: as §1
[3] = AUC in CD1 mouse at 10 mg/kg, iv administered as bolus dose; assay type: ADME, organism-based; parameters: dose 10 mg/kg, route intravenous; conditions: plasma; summary of the method: as §1
Mus musculus [4] = assay: Toxicity in CD1 mouse assessed as change in brain weight at 20 mg/kg, po administered daily once for 5 days measured 3 days after final dose; assay type: organism-based; parameters: dose 20 mg/kg, route oral; conditions: in vivo
Summary of the method: (§2)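 Female CD-1 mice (~22 g), three per group, given 20 mg/kg by oral gavage once daily for 5 days. Vehicle-only mice served as controls. Animals were weighed and observed daily. Three days after the last dose they were weighed and sacrificed. Blood was taken for chemistry and complete blood counts, and organs were weighed.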

Mus musculus [5] = assay: Toxicity in CD1 mouse assessed as change in kidney weight at 20 mg/kg, po administered daily once for 5 days measured 3 days after final dose; assay type: organism-based; parameters: dose 20 mg/kg, route oral; conditions: in vivo, 72 h; summary of the method: as §2
[6] = Cmax in CD1 mouse at 20 mg/kg, po; assay type: ADME, organism-based; parameters: dose 20 mg/kg, route oral; conditions: in vivo
Summary of the method: (§3)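 Terminal cardiac bleeds were taken in groups of three at set times. Plasma was acetonitrile-precipitated with internal standard and analysed by LC/MS/MS against a spiked-plasma standard curve. Parameters came from noncompartmental analysis.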

[7] = system: Francisella tularensis subsp. tularensis SCHU S4; assay: Bacteriostatic activity against Francisella tularensis SCHU S4 at 1 uM in presence of epinephrine; assay type: functional, organism-based
Mus musculus [8] = assay: Toxicity in CD1 mouse assessed as hemoglobin levels at 20 mg/kg, po administered daily once for 5 days measured 3 days after final dose; assay type: organism-based; parameters: dose 20 mg/kg, route oral; conditions: in vivo, 72 h; summary of the method: as §2
Mus musculus [9] = assay: Toxicity in CD1 mouse assessed as mean corpuscular hemoglobin at 20 mg/kg, po administered daily once for 5 days measured 3 days after final dose; assay type: organism-based; parameters: dose 20 mg/kg, route oral; conditions: in vivo, 72 h; summary of the method: as §2
Escherichia coli [10] = assay: Antibacterial activity against Escherichia coli infected in New Zealand white rabbit assessed as inhibition of bacterial colonization in cecum at 20 mg/kg pretreated before 3 hrs of bacterial challenge; assay type: functional, organism-based; parameters: dose 20 mg/kg; conditions: Caecum
Mus musculus [11] = assay: Toxicity in CD1 mouse assessed as alanine transferase levels at 20 mg/kg, po administered daily once for 5 days measured 3 days after final dose; assay type: organism-based; parameters: dose 20 mg/kg, route oral; conditions: in vivo, 72 h
Mus musculus [12] = assay: Toxicity in CD1 mouse assessed as change in thymus weight at 20 mg/kg, po administered daily once for 5 days measured 3 days after final dose; assay type: organism-based; parameters: dose 20 mg/kg, route oral; conditions: in vivo; summary of the method: as §2
Salmonella typhimurium [13] = assay: Bacteriostatic activity against Salmonella Typhimurium SL1344 at 1 uM in presence of epinephrine; assay type: functional, organism-based; conditions: Salmonella enterica subsp. enterica serovar Typhimurium str. SL1344
Mus musculus [14] = assay: Toxicity in CD1 mouse assessed as mean corpuscular hemoglobin concentration at 20 mg/kg, po administered daily once for 5 days measured 3 days after final dose; assay type: organism-based; parameters: dose 20 mg/kg, route oral; conditions: in vivo, 72 h; summary of the method: as §2
[15] = Clearance in CD1 mouse at 20 mg/kg, po; assay type: ADME, organism-based; parameters: dose 20 mg/kg, route oral; conditions: in vivo; summary of the method: as §3
Escherichia coli [16] = assay: Inhibition of AI3-induced Qsec-dependent virulence gene flhDC expression in Escherichia coli at 5 pM by quantitative real-time PCR; assay type: functional, organism-based
[17] = biological target: Beta-2 adrenergic receptor (Homo sapiens) (UniProt P07550); assay: Effect on terbulaline-induced human beta-2-adrenergic receptor activation expressed in HEK293 cells assessed as cAMP release at 5 uM; assay type: functional, cell-based
Summary of the method: (§4)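 HEK293 cells carried an EPAC-based cAMP BRET reporter. The agonist for β1 (exogenous) was 1 nM dobutamine, for β2 (endogenous) 100 nM terbutaline, and for β3 (exogenous) 10 nM BRL37344. Each agonist was given alone or with 5 μM compound. Live-cell cAMP was read as triplicate means, representative of 3 experiments.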

Mus musculus [18] = assay: Toxicity in CD1 mouse assessed as phosphate levels at 20 mg/kg, po administered daily once for 5 days measured 3 days after final dose; assay type: organism-based; parameters: dose 20 mg/kg, route oral; conditions: in vivo, 72 h; summary of the method: as §2
Mus musculus [19] = assay: Toxicity in CD1 mouse assessed as change in liver weight at 20 mg/kg, po administered daily once for 5 days measured 3 days after final dose; assay type: organism-based; parameters: dose 20 mg/kg, route oral; conditions: in vivo, 72 h; summary of the method: as §2
Escherichia coli [20] = assay: Inhibition of AI3-induced Qsec-dependent virulence gene eae expression in Escherichia coli at 5 pM by quantitative real-time PCR; assay type: functional, organism-based
[21] = Terminal half life in CD1 mouse at 20 mg/kg, po; assay type: ADME, organism-based; parameters: dose 20 mg/kg, route oral; conditions: in vivo, read-out: beta t1/2; summary of the method: as §3
[22] = system: Francisella tularensis subsp. tularensis SCHU S4; assay: Inhibition of virulence gene iglC expression in Francisella tularensis SCHU S4 at 5 pM by quantitative real-time PCR; assay type: functional, organism-based
Salmonella typhimurium [23] = assay: Antibacterial activity against Salmonella Typhimurium SL1344 infected in 129x1/SvJ mouse assessed as survival at 20 mg/kg, po administered 3 hrs pre and 3 hrs post-bacterial challenge measured after 24 hrs; assay type: functional
Summary of the method: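 Female 129x1/SvJ mice, 7–9 weeks old, were infected intraperitoneally with 10^8 cfu S. typhimurium SL1344. The test agent was given orally at 20 mg/kg in 5% DMSO/23% PEG400/70% Na bicarbonate pH 9/2% Tween 80, 3 h before and 3 h after infection. Controls were drug alone and infection alone. Groups of 10 mice were used and the experiment was repeated twice. Morbidity and death were recorded daily, and survivors were euthanized at day 12.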

Mus musculus [24] = assay: Toxicity in CD1 mouse assessed as hematocrit content at 20 mg/kg, po administered daily once for 5 days measured 3 days after final dose; assay type: organism-based; parameters: dose 20 mg/kg, route oral; conditions: in vivo, 72 h; summary of the method: as §2
[25] = Terminal half life in CD1 mouse at 20 mg/kg, iv administered as bolus dose; assay type: ADME, organism-based; parameters: dose 20 mg/kg, route intravenous; conditions: in vivo, read-out: beta t1/2; summary of the method: as §1
Mus musculus [26] = assay: Toxicity in CD1 mouse assessed as urea nitrogen levels at 20 mg/kg, po administered daily once for 5 days measured 3 days after final dose; assay type: organism-based; parameters: dose 20 mg/kg, route oral; conditions: in vivo, 72 h; summary of the method: as §2
Escherichia coli [27] = assay: Antibacterial activity against Escherichia coli infected in New Zealand white rabbit assessed as inhibition of bacterial colonization in ileum at 20 mg/kg administered along with bacterial challenge; assay type: functional, organism-based; parameters: dose 20 mg/kg
[28] = biological target: Beta-1 adrenergic receptor (Homo sapiens) (UniProt P08588); assay: Effect on dobutamine-induced human beta-1-adrenergic receptor activation expressed in HEK293 cells assessed as cAMP release at 5 uM; assay type: functional, cell-based; summary of the method: as §4
Mus musculus [29] = assay: Toxicity in CD1 mouse assessed as serum total protein levels at 20 mg/kg, po administered daily once for 5 days measured 3 days after final dose; assay type: organism-based; parameters: dose 20 mg/kg, route oral; conditions: in vivo, 72 h; summary of the method: as §2
[30] = system: Francisella tularensis subsp. tularensis SCHU S4; assay: Bacteriostatic activity against Francisella tularensis SCHU S4 at 1 uM; assay type: functional, organism-based
Mus musculus [31] = assay: Toxicity in CD1 mouse assessed as total bilirubin levels at 20 mg/kg, po administered daily once for 5 days measured 3 days after final dose; assay type: organism-based; parameters: dose 20 mg/kg, route oral; conditions: in vivo, 72 h; summary of the method: as §2

Chain of Beta-2 adrenergic receptor (Homo sapiens) (P07550 whole entry, looked up): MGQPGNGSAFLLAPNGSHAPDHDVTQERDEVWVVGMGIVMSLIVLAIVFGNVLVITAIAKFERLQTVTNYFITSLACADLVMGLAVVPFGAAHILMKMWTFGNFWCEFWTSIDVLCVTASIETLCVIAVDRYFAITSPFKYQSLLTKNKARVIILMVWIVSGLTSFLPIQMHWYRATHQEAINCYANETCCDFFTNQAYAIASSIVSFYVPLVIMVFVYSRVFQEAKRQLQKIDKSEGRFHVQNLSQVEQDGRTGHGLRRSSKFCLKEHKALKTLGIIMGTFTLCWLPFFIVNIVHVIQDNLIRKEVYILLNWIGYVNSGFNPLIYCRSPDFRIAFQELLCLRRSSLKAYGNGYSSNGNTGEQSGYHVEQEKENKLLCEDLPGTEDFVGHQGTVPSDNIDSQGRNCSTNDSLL
Chain of Beta-1 adrenergic receptor (Homo sapiens) (P08588 whole entry, looked up): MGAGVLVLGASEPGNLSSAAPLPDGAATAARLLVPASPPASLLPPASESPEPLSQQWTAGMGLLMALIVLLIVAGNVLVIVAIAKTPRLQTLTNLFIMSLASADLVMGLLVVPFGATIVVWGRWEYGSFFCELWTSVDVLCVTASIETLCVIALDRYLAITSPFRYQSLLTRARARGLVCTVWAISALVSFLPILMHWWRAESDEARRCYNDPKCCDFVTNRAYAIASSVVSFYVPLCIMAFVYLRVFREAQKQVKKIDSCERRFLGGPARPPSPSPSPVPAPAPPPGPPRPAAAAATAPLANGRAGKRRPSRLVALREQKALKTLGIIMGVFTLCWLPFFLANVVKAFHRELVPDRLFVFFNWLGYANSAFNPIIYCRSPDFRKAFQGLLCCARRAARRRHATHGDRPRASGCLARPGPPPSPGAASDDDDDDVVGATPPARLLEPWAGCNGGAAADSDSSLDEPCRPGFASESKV

Structure (SMILES): O=S(=O)(Nc1ccccc1)c1ccc(NC(=S)Nc2ccccc2)cc1
- Cmax [1]: 4750 ng/mL
- AUC [2]: 1090 ng·h/mL
- AUC [3]: 2400 ng·h/mL
- Activity (Mus musculus [4]): Non-toxic
- Activity (Mus musculus [5]): Non-toxic
- Cmax [6]: 2700 ng/mL
- Activity [7]: inactive
- Activity (Mus musculus [8]): 12 g/dL
- Activity (Mus musculus [9]): 16.1 pg
- Activity (Escherichia coli [10]): inactive
- Activity (Mus musculus [11]): 31.7 U/L
- Activity (Mus musculus [12]): Non-toxic
- Activity (Salmonella typhimurium [13]): inactive
- Activity (Mus musculus [14]): 31.3 g/dL
- CL/F [15]: 2.34 mL/min
- Activity (Escherichia coli [16]): Active
- Activity [17]: inactive
- Activity (Mus musculus [18]): 11 mg/dL
- Activity (Mus musculus [19]): Non-toxic
- Activity (Escherichia coli [20]): Active
- half-life [21]: 4.92 h
- Activity [22]: Active
- Activity (Salmonella typhimurium [23]): 80%
- Activity (Mus musculus [24]): 38.5%
- half-life [25]: 5.65 h
- Activity (Mus musculus [26]): 19 mg/dL
- Activity (Escherichia coli [27]): inactive
- Activity [28]: inactive
- Activity (Mus musculus [29]): 4.4 g/dL
- Activity [30]: inactive
- Activity (Mus musculus [31]): 0.2 mg/dL
